Measurements from ChEMBL document CHEMBL4038338 (J Med Chem, 2017).
Each block holds one compound with its values, some of them ahead of it. Calls of active or inactive are those of the source. No cut-off for these calls is given here.

Key:
[1] = Inhibition of human liver cathepsin L using Z-Phe-Arg-AMC as substrate by kinetic fluorescence assay
Cathepsin S = Cathepsin S (Homo sapiens, UniProt P25774); experiment: Inhibition of human cathepsin S expressed in Escherichia coli using Z-Val-Val-Arg-AMC as substrate by kinetic fluorescence assay
Cathepsin S, sequence (P25774 whole entry): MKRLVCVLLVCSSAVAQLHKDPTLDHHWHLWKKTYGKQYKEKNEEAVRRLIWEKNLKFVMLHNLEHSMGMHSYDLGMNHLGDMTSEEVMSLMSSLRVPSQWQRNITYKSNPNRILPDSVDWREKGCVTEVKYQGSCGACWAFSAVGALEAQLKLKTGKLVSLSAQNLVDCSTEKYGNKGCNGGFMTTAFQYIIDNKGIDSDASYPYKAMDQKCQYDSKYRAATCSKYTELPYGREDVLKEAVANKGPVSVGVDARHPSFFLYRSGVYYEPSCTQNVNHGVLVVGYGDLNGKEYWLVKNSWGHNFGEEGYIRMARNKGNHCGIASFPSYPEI

[2] = molecular target: T1, Calpain-1 catalytic subunit (Homo sapiens, UniProt P07384); experiment: Inhibition of human erythrocytes calpain-1 using Suc-Leu-Tyr-AMC as substrate by kinetic fluorescence assay; details: read-out: Ki
T1 sequence (P07384 whole entry): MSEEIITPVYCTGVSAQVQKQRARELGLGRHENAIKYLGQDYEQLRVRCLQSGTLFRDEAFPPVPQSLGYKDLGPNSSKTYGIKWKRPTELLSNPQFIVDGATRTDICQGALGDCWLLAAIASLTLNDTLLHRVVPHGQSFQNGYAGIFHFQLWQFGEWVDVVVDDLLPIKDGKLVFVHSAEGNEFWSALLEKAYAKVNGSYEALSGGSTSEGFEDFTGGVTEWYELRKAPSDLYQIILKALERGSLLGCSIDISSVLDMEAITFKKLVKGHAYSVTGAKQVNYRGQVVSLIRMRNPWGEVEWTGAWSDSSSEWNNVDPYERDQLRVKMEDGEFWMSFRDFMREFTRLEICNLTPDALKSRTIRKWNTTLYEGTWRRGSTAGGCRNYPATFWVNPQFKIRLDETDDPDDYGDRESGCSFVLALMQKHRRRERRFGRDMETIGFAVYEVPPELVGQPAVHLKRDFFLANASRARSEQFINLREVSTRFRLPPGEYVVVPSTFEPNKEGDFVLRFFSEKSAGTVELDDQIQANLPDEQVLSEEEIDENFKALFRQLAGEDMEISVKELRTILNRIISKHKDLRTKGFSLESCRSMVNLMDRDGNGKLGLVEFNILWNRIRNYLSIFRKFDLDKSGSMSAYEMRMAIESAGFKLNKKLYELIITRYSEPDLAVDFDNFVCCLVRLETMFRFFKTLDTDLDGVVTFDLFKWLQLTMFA

[3] = molecular target: T2, Carbonyl reductase [NADPH] 1 (Homo sapiens, UniProt P16152); experiment: Drug level in human blood treated with [3H]-labeled N-(4-Amino-3,4-dioxo-1-phenylbutan-2-yl)-2-(3-(4-fluorophenyl)-1H-pyrazol-1-yl)nicotinamide assesseed as cytosolic carbonyl reductase-mediated compound formation; format: ADME; details: cytosol
T2 sequence (P16152 whole entry): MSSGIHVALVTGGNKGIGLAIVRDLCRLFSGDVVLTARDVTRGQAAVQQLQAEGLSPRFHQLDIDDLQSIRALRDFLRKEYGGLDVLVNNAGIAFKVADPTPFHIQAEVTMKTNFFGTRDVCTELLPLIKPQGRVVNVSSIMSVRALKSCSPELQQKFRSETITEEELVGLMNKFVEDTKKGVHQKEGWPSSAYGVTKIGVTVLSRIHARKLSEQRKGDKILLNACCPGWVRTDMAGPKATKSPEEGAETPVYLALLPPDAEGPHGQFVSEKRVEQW

[4] = molecular target: T2, Carbonyl reductase [NADPH] 1; experiment: Drug level in human hepatocytes treated with [3H]-labeled N-(4-Amino-3,4-dioxo-1-phenylbutan-2-yl)-2-(3-(4-fluorophenyl)-1H-pyrazol-1-yl)nicotinamide assesseed as cytosolic carbonyl reductase-mediated compound formation; format: ADME, cell-based
[5] = Drug level in monkey hepatocytes treated with [3H]-labeled N-(4-Amino-3,4-dioxo-1-phenylbutan-2-yl)-2-(3-(4-fluorophenyl)-1H-pyrazol-1-yl)nicotinamide assesseed as cytosolic carbonyl reductase-mediated compound formation; format: ADME, cell-based, Macaca mulatta; details: rhesus monkey
[6] = Drug level in monkey blood treated with [3H]-labeled N-(4-Amino-3,4-dioxo-1-phenylbutan-2-yl)-2-(3-(4-fluorophenyl)-1H-pyrazol-1-yl)nicotinamide assesseed as cytosolic carbonyl reductase-mediated compound formation; format: ADME, Macaca mulatta; details: rhesus monkey, cytosol
Homo sapiens [7] = species on record: Homo sapiens; experiment: Selectivity ratio of Ki for recombinant human procathepsin K expressed in Escherichia coli to Ki for human erythrocytes calpain-1
In short: (§1)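 Ki ratios from kinetic fluorescence assays. Cathepsins B (0.25 nM), L (1 nM), K (3 nM) and S (0.5 nM) in MES buffer at pH 6.0. All at room temperature; Ki by Cheng-Prusoff.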

[8] = molecular target: T3, Calpain-1 catalytic subunit (Homo sapiens) (UniProt P07384); experiment: Inhibition of human erythrocytes calpain-1 using Suc-Leu-Tyr-AMC as substrate in presence of up to 10 mM glutathione by kinetic fluorescence assay
T3 sequence (whole entry): T1 sequence (P07384 whole entry)

[9] = molecular target: T4, Calpain-1 catalytic subunit (Rattus norvegicus, UniProt P97571); experiment: (§2) Inhibition of calpain-1 in rat hippocampal slices assessed as prevention of NMDA-induced spectrin cleavage preincubated for 30 mins followed by NMDA addition measured after 5 hrs by Western blot analysis
T4 sequence (P97571 whole entry): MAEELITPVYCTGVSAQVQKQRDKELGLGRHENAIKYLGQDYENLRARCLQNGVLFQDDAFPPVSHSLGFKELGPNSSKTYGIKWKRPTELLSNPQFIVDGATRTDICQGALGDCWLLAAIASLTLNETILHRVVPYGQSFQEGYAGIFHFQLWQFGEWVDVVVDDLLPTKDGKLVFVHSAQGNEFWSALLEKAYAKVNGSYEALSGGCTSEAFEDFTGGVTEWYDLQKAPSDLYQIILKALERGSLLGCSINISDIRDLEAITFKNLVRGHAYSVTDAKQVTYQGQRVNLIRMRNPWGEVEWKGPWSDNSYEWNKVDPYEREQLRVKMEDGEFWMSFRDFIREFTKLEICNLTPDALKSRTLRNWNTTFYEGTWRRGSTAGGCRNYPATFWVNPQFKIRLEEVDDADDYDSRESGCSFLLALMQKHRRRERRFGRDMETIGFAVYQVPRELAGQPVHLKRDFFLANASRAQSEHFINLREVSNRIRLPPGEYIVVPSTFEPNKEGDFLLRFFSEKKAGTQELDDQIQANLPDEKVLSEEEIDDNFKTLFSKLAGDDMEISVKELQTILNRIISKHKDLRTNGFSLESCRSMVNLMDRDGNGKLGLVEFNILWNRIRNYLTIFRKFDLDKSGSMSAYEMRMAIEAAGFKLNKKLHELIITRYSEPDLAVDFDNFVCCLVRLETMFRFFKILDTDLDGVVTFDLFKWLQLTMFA
In short: (§3)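 Organotypic rat hippocampal slice cultures kept 6–8 days in 2% serum medium; 30 min inhibitor pre-incubation, then 10 µM NMDA for 5 h at 34°C, 5% CO2. Slices lysed; 150/145 kDa spectrin breakdown products quantified by densitometric Western blot with anti-spectrin alpha chain antibody.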

[10] = molecular target: T5, Calpain-1 catalytic subunit (Rattus norvegicus) (UniProt P97571); experiment: as §2; in short: as §3
T5 sequence (whole entry): T4 sequence (P97571 whole entry)

[11] = Selectivity ratio of Ki for human liver cathepsin L to Ki for human erythrocytes calpain-1
[12] = Thiol reactivity using recombinant human full length 13C-labeled La antigen (100 to 324 residues) expressed in Escherichia coli BL21(DE3) by ALARM NMR
Homo sapiens [13] = species on record: Homo sapiens; experiment: Selectivity ratio of Ki for recombinant human cathepsin S expressed in Escherichia coli to Ki for human erythrocytes calpain-1; in short: as §1
[14] = Selectivity ratio of Ki for human liver cathepsin B to Ki for human erythrocytes calpain-1

Ki [1]: 0.204 µM
Ki (Cathepsin S): > 10 µM
Ki [2]: 0.109 µM
SMILES: CCN(CC)Cc1ccc(/C=C/c2ncccc2C(=O)NC(Cc2ccccc2)C(=O)C(N)=O)cc1 (configuration not stated)

Ki [1]: 0.491 µM
Ki (Cathepsin S): 7.26 µM
Ki [2]: 0.25 µM
SMILES: NC(=O)C(=O)C(Cc1ccccc1)NC(=O)c1cccnc1N1CCN(c2ccccc2)CC1 (configuration not stated)

Ki [1]: 0.039 µM
Ki (Cathepsin S): 1.78 µM
Ki [2]: 0.125 µM
SMILES: NC(=O)C(=O)C(Cc1ccccc1)NC(=O)c1cccnc1N1CCC(c2ccccc2)C1 (configuration not stated)

Drug metabolism [3]: Metabolite_Detected
Drug metabolism [4]: Metabolite_Detected
Drug metabolism [5]: Metabolite_Detected
Drug metabolism [6]: Metabolite_Detected
SMILES: NC(=O)C(O)C(Cc1ccccc1)NC(=O)c1cccnc1-n1ccc(-c2ccc(F)cc2)n1 (configuration not stated)

inhibition [8]: Active
IC50 [9]: 5.18 µM
fIC50 [10]: 155 nM
Ki [2]: 0.04 µM
SMILES: NC(=O)C(=O)C(Cc1ccccc1)NC(=O)c1cccnc1-n1ccc(-c2cccc(C(F)(F)F)c2)n1 (configuration not stated)
Ratio Ki (Homo sapiens [7]): 28
Ratio Ki [11]: >300
Thiol reactivity [12]: Metabolite not detected
Ratio Ki (Homo sapiens [13]): > 500
Ratio Ki [14]: 17
